Calls of active or inactive are those of the source. No cut-off for these calls is given here.
What was measured:
Mus musculus [1] = organism: Mus musculus; assay: Antidiabetic activity in diabetic db/db mouse assessed as time required for improved glucose disposal by oral glucose tolerance test; assay type: functional
Summary of the method: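 db/db mice, 6–8 per group, fasted ~6 h (food removed 3 h before prebleed), dosed orally at −4.5 and −0.5 h relative to oral glucose (vehicle 10% captisol). Tail-snip blood glucose was read by glucometer or analyzer; plasma insulin was measured by ELISA.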

[2] = Inhibition of human GSK3 using biotin-CREB peptide substrate after 1 hr by scintillation counting method
[3] = Inhibition of GSK3 expressed in CHO-IR cells expressing human insulin receptor assessed as glycogen synthase activation after 30 mins by filter paper assay; assay type: cell-based, Cavia porcellus
[4] = target: Glycogen synthase kinase-3 alpha (Homo sapiens, UniProt P49840); assay: Inhibition of human GSK3alpha using biotin-CREB peptide substrate after 1 hr by scintillation counting method
[5] = target: Cyclin-dependent kinase 1 (Homo sapiens, UniProt P06493); assay: Inhibition of human CDC2 using biotin histone H1 peptide substrate after 1 hr by scintillation counting method
[6] = target: Mitogen-activated protein kinase 1 (Homo sapiens, UniProt P28482); assay: Inhibition of human ERK2 using myelin basic protein substrate after 1 hr by scintillation counting method
[7] = target: T1, Protein kinase C zeta type (Homo sapiens, UniProt Q05513); assay: Inhibition of human PKCzeta using biotin-PKC-86 peptide substrate after 30 mins in the presence of phosphatidylserine and diacylglycerol activators by scintillation counting
T1 sequence (Q05513 whole entry): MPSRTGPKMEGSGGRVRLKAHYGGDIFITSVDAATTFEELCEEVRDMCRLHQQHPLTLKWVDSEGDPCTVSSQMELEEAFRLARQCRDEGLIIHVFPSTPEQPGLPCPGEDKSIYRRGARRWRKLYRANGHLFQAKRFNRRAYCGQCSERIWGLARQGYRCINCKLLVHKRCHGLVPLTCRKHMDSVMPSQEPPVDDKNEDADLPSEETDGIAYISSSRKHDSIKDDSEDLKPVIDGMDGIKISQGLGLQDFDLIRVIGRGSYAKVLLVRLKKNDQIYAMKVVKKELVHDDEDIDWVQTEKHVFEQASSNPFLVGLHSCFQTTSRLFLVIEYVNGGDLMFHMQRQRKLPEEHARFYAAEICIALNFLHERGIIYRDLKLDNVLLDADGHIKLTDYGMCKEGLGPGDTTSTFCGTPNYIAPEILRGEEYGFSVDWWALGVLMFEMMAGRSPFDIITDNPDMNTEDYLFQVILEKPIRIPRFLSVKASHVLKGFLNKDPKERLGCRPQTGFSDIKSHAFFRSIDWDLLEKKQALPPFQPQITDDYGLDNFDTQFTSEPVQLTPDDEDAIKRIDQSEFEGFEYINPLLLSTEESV
Summary of the method: (§1)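 Kinase buffer: 50 mmol/L Tris-HCl pH 7.5, 10 mmol/L MgCl2, 1 mmol/L EGTA, 1 mmol/L DTT, 25 mmol/L β-glycerophosphate, 1 mmol/L NaF, 0.01% BSA. It contained kinase, peptide substrate and activators. Compound was added in DMSO with 1 μmol/L final ATP. PKC-ζ, AMPK and pdk1 were commercial enzymes.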

[8] = target: RAC-alpha serine/threonine-protein kinase (Homo sapiens, UniProt P31749); assay: Inhibition of human AKT1/PKB using phospho-AKT peptide substrate after 1 hr by scintillation counting method
Angiopoietin-1 receptor = Angiopoietin-1 receptor (Homo sapiens, UniProt Q02763)
[9] = target: Vascular endothelial growth factor receptor 1 (Homo sapiens, UniProt P17948)
[10] = target: Vascular endothelial growth factor receptor 2 (Homo sapiens, UniProt P35968)
[11] = target: Fibroblast growth factor receptor 1 (Homo sapiens, UniProt P11362)
[12] = target: Insulin-like growth factor 1 receptor (Homo sapiens, UniProt P08069)
[13] = Inhibition of rat AMP kinase using SAMS peptide substrate in the presence of AMP after 1 hr by scintillation counting method; summary of the method: as §1
[14] = target: T2, 3-phosphoinositide-dependent protein kinase 1 (Homo sapiens, UniProt O15530); assay: Inhibition of human PDK1 using unactivated AKT substrate in presence of COPC, DOPS and PIP3 activators after 1 hr by scintillation counting method; summary of the method: as §1
T2 sequence (O15530 whole entry): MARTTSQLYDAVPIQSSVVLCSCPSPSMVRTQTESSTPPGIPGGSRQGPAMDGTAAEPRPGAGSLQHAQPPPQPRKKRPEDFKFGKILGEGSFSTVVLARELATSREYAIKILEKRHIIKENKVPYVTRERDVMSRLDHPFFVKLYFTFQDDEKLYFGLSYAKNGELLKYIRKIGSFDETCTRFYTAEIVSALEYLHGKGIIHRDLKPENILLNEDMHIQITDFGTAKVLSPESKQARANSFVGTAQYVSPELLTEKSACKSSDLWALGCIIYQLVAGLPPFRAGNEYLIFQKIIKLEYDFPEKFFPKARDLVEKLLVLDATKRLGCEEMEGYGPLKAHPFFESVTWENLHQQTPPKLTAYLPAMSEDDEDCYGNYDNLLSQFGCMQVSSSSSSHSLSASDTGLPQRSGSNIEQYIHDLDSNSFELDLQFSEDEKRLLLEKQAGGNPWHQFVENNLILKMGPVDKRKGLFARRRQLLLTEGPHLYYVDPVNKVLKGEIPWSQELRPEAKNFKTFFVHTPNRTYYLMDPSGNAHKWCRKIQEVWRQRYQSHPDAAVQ

[15] = target: T3, Serine/threonine-protein kinase Chk1 (Homo sapiens, UniProt O14757); assay: Inhibition of human CHK1 using biotin-CDC25 peptide substrate after 1 hr by scintillation counting method
T3 sequence (O14757 whole entry): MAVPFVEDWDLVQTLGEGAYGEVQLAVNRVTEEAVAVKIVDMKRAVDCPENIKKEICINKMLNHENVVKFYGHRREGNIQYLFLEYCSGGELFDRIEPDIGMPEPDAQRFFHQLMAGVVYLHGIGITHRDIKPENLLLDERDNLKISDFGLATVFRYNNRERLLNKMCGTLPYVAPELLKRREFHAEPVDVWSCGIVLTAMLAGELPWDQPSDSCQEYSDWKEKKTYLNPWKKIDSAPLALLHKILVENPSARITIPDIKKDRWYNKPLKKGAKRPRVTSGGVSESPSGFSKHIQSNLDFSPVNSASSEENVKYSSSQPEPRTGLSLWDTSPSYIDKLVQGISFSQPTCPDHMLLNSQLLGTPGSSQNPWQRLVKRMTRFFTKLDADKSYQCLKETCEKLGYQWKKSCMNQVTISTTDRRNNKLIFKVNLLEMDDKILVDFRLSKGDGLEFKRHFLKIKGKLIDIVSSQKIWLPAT

[16] = target: Casein kinase I isoform epsilon (Homo sapiens, UniProt P49674); assay: Inhibition of human CK1epsilon using biotin peptide substrate after 1 hr by scintillation counting method
[17] = Inhibition of human DNA-dependent protein kinase using PI as substrate after 1 hr by scintillation counting method
[18] = Inhibition of human phosphatidylinositol (PI) 3-kinase using PI as substrate after 1 hr by scintillation counting method
Rattus norvegicus [19] = assay: Antidiabetic activity in diabetic ZDF fa/fa rat assessed as reduction in plasma glucose AUC at 8 mg/kg administered 4.5 and 0.5 hrs prior to oral glucose challenge by oral glucose tolerance test; assay type: functional; set-up: scale not given: the % may be the effect or the level left
Summary of the method: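 Obese 10-week-old ZDF (fa/fa) rats, n = 8/group, fasted overnight, given 8 mg/kg orally at 4.5 and 0.5 h before oral glucose challenge. Efficacy is the percent reduction in plasma glucose AUC versus untreated animals. Formulations were 15% captisol, 1% CMC or water with pH adjusted.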

[20] = Oral bioavailability in diabetic ZDF fa/fa rat at 8 mg/kg administered 4.5 and 0.5 hrs prior to oral glucose challenge; assay type: ADME, organism-based; details: in vivo
[21] = Plasma concentration in diabetic db/db mouse at 30 mg/kg administered at 4.5 and 0.5 hrs prior to oral glucose challenge measured 20 mins post second dose; details: plasma
[22] = Half life in diabetic ZDF fa/fa rat at 8 mg/kg administered 4.5 and 0.5 hrs prior to oral glucose challenge; assay type: ADME, organism-based; details: in vivo
[23] = Stability in rat liver microsomes assessed as half life; assay type: ADME, microsome
[24] = Stability in dog liver microsomes assessed as half life; assay type: ADME, Canis lupus familiaris, microsome
[25] = target: Glycogen synthase kinase-3 beta (Homo sapiens, UniProt P49841); assay: Inhibition of human GSK3beta using biotin-CREB peptide substrate after 1 hr by scintillation counting method
Rattus norvegicus [26] = assay: Antihyperglycemic activity in diabetic ZDF fa/fa rat assessed as plasma glucose levels at 30 mg/kg, po administered as single dose measured after 60 mins (reference value: 500 to 550 mg/dl); assay type: functional
Summary of the method: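 Twelve-week-old male ZDF (fa/fa) rats with fasted basal glucose of 500–550 mg/dL, food removed 3–4 h before dosing. A single oral dose was given with vehicle 15% captisol. Plasma glucose and insulin were measured from serial tail-snip bleeds, n = 8/group, mean ± SEM.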

[27] = Inhibition of human phosphodiesterase 3 using cAMP substrate after 20 mins by scintillation counting
Mus musculus [28] = assay: Antiobesity activity in diabetic […] mouse assessed as improvement in glucose tolerance administered at 30 mg/kg, po measured post glucose challenge by oral glucose tolerance test relative to control; assay type: functional, organism-based
Summary of the method: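 ob/ob mice aged 9–10 weeks, 6–8 per group, given an oral glucose tolerance test with oral dosing at −4.5 and −0.5 h (vehicle captisol). Plasma glucose and insulin were measured after the glucose challenge. Values are mean ± SEM.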

Mus musculus [29] = assay: Antidiabetic activity in diabetic db/db mouse assessed as reduction in plasma glucose AUC administered orally at 4.5 and 0.5 hrs prior to oral glucose challenge by oral glucose tolerance test; assay type: functional
Summary of the method: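 db/db mice, 6–8 per group, fasted ~6 h, dosed orally at 30 mg/kg at −4.5 and −0.5 h before oral glucose challenge. Efficacy is the percent reduction in plasma glucose AUC versus untreated animals. Vehicle was 15% captisol, 1% CMC or pH-adjusted water.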

Mus musculus [30] = organism: Mus musculus; assay: Antidiabetic activity in streptozotocin-treated mouse fed with high fat diet assessed as reduction in post-challenge glucose AUC; assay type: functional; set-up: scale not given: the % may be the effect or the level left
Summary of the method: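 Mice on a high-fat diet with intermittent streptozotocin were dosed orally at −4.5 and −0.5 h before oral glucose challenge. Post-challenge glucose AUC and insulin were measured.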

Rattus norvegicus [31] = assay: Antidiabetic activity in 12 weeks old obese ZDF fa/fa rat assessed as increase in plasma glucose disposal at 30 mg/kg dosed at 4.5 and 0.5 hrs prior to oral glucose challenge by oral glucose tolerance test; assay type: functional, organism-based
Rattus norvegicus [32] = assay: Antihyperglycemic activity in diabetic ZDF fa/fa rat assessed as plasma glucose levels at 5 mg/kg, iv prime dose with continuous infusion at 64 ug/kg/min for 4 days (reference value: 223 +/- 18 mg/dL); assay type: functional
Mus musculus [33] = assay: Antiobesity activity in diabetic […] mouse assessed as improvement in glucose tolerance administered at 30 mg/kg, po measured post glucose challenge and measured after 20 hrs post compound dose by oral glucose tolerance test relative to control; assay type: functional, organism-based

Mitogen-activated protein kinase 1, sequence (P28482 whole entry): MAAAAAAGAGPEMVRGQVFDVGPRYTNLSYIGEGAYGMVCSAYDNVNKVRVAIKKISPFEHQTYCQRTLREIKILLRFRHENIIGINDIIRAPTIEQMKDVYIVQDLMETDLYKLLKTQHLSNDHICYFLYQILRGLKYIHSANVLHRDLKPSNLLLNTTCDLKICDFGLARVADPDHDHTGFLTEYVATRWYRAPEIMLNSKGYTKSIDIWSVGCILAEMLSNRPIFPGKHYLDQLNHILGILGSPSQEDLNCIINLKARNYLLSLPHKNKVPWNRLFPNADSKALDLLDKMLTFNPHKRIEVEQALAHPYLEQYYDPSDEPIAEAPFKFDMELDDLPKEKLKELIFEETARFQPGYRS
Fibroblast growth factor receptor 1, sequence (P11362 whole entry): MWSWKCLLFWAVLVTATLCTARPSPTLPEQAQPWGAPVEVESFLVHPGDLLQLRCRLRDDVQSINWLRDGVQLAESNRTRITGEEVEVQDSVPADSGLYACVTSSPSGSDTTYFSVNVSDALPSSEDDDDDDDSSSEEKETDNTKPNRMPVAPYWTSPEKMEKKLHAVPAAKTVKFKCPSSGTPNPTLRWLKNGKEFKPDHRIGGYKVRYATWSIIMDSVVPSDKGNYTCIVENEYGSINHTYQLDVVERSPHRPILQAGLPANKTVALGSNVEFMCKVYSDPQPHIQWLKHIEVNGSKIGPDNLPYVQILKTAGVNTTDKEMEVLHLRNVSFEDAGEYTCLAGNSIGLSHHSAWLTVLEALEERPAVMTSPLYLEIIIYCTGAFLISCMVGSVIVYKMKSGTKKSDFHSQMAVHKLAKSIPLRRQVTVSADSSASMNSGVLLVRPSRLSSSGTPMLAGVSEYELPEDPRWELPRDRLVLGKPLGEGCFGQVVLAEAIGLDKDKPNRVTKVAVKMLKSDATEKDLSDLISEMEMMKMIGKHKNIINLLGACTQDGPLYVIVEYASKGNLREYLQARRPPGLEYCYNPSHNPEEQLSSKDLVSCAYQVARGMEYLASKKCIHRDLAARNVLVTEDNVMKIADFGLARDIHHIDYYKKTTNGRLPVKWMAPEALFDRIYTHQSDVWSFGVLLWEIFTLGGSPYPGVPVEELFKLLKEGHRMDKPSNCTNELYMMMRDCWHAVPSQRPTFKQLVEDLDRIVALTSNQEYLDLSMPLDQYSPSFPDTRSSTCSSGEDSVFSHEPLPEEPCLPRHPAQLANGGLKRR
Glycogen synthase kinase-3 beta, sequence (P49841 whole entry): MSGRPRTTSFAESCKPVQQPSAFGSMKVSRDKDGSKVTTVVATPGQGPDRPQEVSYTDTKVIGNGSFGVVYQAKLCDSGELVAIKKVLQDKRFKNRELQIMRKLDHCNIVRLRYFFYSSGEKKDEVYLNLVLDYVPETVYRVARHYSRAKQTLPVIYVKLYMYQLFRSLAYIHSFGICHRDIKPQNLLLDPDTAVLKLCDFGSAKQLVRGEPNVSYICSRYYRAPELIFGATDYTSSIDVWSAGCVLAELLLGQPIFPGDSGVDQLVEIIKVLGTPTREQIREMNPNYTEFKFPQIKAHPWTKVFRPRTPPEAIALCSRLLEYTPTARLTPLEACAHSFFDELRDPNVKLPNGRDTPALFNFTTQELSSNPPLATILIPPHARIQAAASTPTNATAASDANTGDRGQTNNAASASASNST
RAC-alpha serine/threonine-protein kinase, sequence (P31749 whole entry): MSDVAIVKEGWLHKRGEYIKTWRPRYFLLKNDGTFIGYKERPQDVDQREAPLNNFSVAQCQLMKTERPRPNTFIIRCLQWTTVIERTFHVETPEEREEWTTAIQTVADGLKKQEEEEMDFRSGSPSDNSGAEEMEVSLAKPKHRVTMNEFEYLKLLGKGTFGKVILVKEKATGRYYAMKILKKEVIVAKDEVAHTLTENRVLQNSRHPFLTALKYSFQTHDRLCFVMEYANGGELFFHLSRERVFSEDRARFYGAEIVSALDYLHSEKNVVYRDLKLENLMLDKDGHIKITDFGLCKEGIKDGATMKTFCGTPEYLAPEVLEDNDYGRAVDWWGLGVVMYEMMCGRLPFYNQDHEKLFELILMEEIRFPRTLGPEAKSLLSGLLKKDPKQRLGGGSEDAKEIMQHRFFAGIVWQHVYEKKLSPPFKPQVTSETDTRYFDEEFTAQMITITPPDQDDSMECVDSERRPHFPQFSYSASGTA
Vascular endothelial growth factor receptor 2, sequence (P35968 whole entry): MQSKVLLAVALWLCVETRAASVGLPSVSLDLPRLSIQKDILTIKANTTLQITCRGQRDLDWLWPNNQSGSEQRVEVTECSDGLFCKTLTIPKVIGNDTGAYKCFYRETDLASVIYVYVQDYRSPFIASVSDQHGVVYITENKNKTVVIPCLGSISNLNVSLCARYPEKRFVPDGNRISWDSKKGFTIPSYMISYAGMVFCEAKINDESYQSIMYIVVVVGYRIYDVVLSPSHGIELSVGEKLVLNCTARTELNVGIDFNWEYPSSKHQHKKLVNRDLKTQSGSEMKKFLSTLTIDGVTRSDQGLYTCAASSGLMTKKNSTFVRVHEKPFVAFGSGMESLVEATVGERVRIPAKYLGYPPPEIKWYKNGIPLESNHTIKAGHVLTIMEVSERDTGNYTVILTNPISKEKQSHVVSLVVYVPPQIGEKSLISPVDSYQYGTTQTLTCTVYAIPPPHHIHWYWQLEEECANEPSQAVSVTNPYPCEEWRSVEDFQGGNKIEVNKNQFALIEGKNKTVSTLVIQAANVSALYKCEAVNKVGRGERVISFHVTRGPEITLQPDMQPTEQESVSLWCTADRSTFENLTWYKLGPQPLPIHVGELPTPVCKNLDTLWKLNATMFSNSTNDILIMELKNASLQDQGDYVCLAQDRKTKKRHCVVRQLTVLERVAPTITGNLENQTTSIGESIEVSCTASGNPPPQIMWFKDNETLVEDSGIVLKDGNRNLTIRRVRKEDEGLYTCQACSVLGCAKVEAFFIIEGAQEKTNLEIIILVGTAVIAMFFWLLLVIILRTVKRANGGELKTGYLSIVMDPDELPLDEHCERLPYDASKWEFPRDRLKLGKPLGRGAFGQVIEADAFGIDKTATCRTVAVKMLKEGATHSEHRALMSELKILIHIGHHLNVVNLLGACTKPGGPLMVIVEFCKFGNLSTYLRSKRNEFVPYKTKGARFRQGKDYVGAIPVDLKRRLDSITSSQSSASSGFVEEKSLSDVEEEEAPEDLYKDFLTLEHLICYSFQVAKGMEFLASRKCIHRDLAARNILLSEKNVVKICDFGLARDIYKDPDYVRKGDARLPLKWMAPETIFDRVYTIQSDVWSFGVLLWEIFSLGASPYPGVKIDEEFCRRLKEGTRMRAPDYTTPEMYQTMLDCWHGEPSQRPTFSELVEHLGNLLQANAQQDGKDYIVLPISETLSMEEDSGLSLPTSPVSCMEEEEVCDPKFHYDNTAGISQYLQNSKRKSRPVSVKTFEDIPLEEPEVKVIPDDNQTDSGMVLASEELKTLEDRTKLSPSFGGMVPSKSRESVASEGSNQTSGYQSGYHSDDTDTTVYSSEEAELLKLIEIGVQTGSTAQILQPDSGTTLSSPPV
Casein kinase I isoform epsilon, sequence (P49674 whole entry, canonical isoform): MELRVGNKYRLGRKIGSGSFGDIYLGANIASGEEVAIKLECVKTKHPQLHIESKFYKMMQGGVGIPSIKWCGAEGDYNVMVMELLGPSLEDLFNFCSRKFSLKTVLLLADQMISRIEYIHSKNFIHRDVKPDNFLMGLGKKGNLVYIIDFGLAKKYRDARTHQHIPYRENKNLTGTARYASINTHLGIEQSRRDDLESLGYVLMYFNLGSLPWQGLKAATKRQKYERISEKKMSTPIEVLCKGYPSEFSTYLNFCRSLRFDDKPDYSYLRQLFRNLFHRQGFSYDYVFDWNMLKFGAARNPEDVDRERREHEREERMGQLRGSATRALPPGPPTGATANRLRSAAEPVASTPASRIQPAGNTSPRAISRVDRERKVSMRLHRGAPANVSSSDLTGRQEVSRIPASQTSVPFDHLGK
Cyclin-dependent kinase 1, sequence (P06493 whole entry): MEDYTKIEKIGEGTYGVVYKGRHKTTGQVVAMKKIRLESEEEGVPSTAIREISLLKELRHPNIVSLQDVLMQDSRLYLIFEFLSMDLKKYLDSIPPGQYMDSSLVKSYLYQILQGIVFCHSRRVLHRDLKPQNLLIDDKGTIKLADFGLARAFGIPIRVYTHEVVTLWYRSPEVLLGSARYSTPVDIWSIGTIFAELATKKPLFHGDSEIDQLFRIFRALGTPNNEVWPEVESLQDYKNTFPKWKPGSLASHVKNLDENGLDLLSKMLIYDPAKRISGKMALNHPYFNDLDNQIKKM
Glycogen synthase kinase-3 alpha, sequence (P49840 whole entry): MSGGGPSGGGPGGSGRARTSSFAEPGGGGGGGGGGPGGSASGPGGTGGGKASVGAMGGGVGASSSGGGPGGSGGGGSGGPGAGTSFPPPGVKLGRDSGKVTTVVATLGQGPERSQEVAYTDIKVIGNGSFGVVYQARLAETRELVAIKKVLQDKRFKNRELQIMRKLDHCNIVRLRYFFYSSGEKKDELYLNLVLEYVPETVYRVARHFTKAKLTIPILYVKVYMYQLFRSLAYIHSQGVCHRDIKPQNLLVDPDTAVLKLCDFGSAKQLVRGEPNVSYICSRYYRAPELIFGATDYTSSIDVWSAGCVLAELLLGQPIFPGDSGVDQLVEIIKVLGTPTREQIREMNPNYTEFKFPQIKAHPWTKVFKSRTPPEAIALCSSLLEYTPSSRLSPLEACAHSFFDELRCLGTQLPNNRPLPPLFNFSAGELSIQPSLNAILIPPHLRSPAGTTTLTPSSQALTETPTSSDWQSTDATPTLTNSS

**Q.** For `Cc1c(C)c2c(c(C)c1O)CCC(C)(COc1ccc(CC3SC(=O)NC3=O)cc1)O2` (stereo unspecified) [TROGLITAZONE], which Time (Mus musculus [1]) is on record?
**A.** Its Time is “<=2 weeks”.

**Q.** Which results are given for `Nc1nc(NCCNc2ncc(-c3ncc[nH]3)c(-c3ccc(Cl)cc3Cl)n2)ccc1[N+](=O)[O-]`?
**A.** IC50 [2]: 0.001 µM; EC50 [3]: 0.26 µM; IC50 [4]: 0.0271 µM; IC50 [5]: > 10 µM; IC50 [6]: > 10 µM; IC50 [7]: > 10 µM; IC50 [8]: > 10 µM; IC50 (Angiopoietin-1 receptor): > 25 µM; IC50 [9]: > 5 µM; IC50 [10]: > 5 µM; IC50 [11]: > 5 µM; IC50 [12]: > 10 µM; IC50 [13]: > 10 µM; IC50 [14]: > 10 µM; IC50 [15]: > 10 µM; IC50 [16]: > 10 µM; IC50 [17]: > 10 µM; IC50 [18]: > 5 µM; Activity (Rattus norvegicus [19]): 29%; bioavailability [20]: 6%; concentration at 20 min [21]: 19000 ng/mL; half-life [22]: 46 min; half-life [23]: > 30 min; half-life [24]: > 30 min; IC50 [25]: 0.0006 µM

**Q.** Which Activity (Rattus norvegicus [26]) does the source give for `Cc1cnc(-c2cnc(NCCNc3ccc(C#N)cn3)nc2-c2ccc(Cl)cc2Cl)[nH]1` [LADUVIGLUSIB] here?
**A.** The Activity was “>=150 mg/dl”.

**Q.** What about the IC50 [2] of the same compound?
**A.** The IC50 was 0.005 µM.

**Q.** What about the EC50 [3] of the same compound?
**A.** Its EC50 is 0.77 µM.

**Q.** What about the IC50 [13] of the same compound?
**A.** Its IC50 is over 10 µM.

**Q.** What about the IC50 [17] of the same compound?
**A.** The IC50 was over 10 µM.

**Q.** What about the IC50 [18] of the same compound?
**A.** Its IC50 is over 10 µM.

**Q.** And the Ki [27]?
**A.** Its Ki is 8.3 µM.

**Q.** And the Activity (Rattus norvegicus [19])?
**A.** Its Activity is 38%.

**Q.** And the Activity (Mus musculus [28])?
**A.** The Activity was “Active”.

**Q.** What about the Activity (Mus musculus [29]) of the same compound?
**A.** The Activity was “Dose-dependent effect”.

**Q.** What about the Activity (Mus musculus [30]) of the same compound?
**A.** The Activity was 53%.

**Q.** And the Activity (Rattus norvegicus [31])?
**A.** Its Activity is “Active”.

**Q.** And the Activity (Rattus norvegicus [32])?
**A.** The Activity was 116 mg/dL.

**Q.** And the Activity (Mus musculus [33])?
**A.** The Activity was “Active”.

**Q.** Which Time (Mus musculus [1]) does the source give for `CN(C)C(=N)NC(=N)N` [METFORMIN] here?
**A.** Its Time is “<=2 weeks”.

From ChEMBL document CHEMBL4020814, “Synthesis, Binding Mode, and Antihyperglycemic Activity of Potent and Selective (5-Imidazol-2-yl-4-phenylpyrimidin-2-yl)[2-(2-pyridylamino)ethyl]amine Inhibitors of Glycogen Synthase Kinase 3” (J Med Chem, 2017)
